PAFAH2 FP inh: PAFAH2 (human) inhibition; inhibition, % at 3.39 µM; AID 492956; recombinant PAFAH2, FP-rhodamine activity probe, fluorescence polarization; actives 0.99% (n = 340,000);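 active = inhibition above the mean over all tested compounds plus 3 SD, cut at about 30% in these data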;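 also: inhibitors block probe labeling of enzyme so polarization drops; 0% = enzyme with DMSO and 100% = wells lacking PAFAH2 protein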
PAFAH1B2 inh: PAFAH1B2 (human) inhibition | actives 1.2% (n = 340,000) | P68402 | inhibition, % at 3.39 µM | recombinant PAFAH1B2, FP-rhodamine activity probe, fluorescence polarization;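 active = inhibition above the mean of all tested compounds plus 3 SD, cut at about 24% in these data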;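 also: 0% = enzyme with DMSO and 100% = wells lacking PAFAH1B2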
Apaf1 inhib: blocks human Apaf-1 apoptosome activity | reconstituted apoptosome caspase-3 activity, DEVD-Rh110 fluorescence | inhibition, % at 20 µM | actives 0.71% (n = 330,000) | AID 489030; active = inhibition of at least 40% at 20 µM;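 also: plate controls were DMSO wells for no effect and DEVD-CHO caspase inhibitor wells for full effect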
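Medium: Hepes buffer, pH 7.5 / System: biochemical Apaf-1 apoptosome reconstitution / Measured by: Rh110 fluorescence, excitation 480 nm, emission 540 nm / Times: compound with Apaf-1, dATP, procaspase-3 30 min, then 50 min reaction, room temperature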
pPAFAH FP inh: inhibitors of human plasma PAF acetylhydrolase (pPAFAH) | actives 1.5% (n = 330,000) | Q13093 | recombinant pPAFAH, FP-rhodamine probe fluorescence polarization | inhibition, % at 3.39 µM;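 active = inhibition above the mean inhibition across the screen plus 3 SD, cut at about 25% in these data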;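 also: inhibitors block binding of the rhodamine activity-based probe so polarization drops; 0% = enzyme with DMSO and 100% = wells lacking pPAFAH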
Target sequence (Q13093 whole entry, looked up): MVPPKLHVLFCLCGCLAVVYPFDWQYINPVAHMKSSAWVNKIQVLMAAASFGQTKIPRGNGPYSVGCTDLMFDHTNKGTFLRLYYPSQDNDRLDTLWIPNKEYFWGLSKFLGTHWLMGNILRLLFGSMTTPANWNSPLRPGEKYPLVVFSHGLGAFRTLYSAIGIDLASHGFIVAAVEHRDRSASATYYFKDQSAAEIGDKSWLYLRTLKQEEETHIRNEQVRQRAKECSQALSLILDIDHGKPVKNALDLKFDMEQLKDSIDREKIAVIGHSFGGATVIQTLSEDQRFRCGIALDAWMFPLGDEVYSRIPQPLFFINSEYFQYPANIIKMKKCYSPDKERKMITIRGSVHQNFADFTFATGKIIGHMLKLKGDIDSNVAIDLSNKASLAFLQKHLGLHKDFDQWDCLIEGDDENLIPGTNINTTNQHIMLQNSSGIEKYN
PAFAH1B3 inh: PAFAH1B3 (human) inhibition; recombinant PAFAH1B3, FP-rhodamine probe, fluorescence polarization; actives 0.28% (n = 340,000); inhibition, % at 3.39 µM; AID 492972;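 active = inhibition above the screen-wide average of all tested compounds plus 3 SD, cut at about 25% in these data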;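 also: 0% = enzyme with DMSO only and 100% = wells lacking PAFAH1B3 protein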
Target sequence (Q15102 whole entry, looked up): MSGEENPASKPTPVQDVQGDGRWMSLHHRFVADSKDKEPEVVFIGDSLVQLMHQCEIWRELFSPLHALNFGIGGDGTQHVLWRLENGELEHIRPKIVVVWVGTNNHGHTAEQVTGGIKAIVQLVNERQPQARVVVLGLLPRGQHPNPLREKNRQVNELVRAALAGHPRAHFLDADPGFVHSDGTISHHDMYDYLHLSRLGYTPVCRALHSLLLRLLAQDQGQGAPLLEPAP
Starred values were filed as active, the others as inactive; · = no result given. Hits are enriched below; roughly 3.1% of the tested compounds scored in any of these assays.

SMILES | PAFAH2 FP inh | PAFAH1B2 inh | Apaf1 inhib | pPAFAH FP inh | PAFAH1B3 inh
Cc1ccccc1NC(=O)c1cccc(N2C(=O)C3C4CC(C(Br)C4Br)C3C2=O)c1 (configuration not stated) | 2 | 7 | 6 | · | -3
O=C(Nc1c2c(nn1-c1ccc(F)cc1)CS(=O)C2)c1ccc(Br)o1 (configuration not stated) | -6 | -4 | -2 | -5 | 10
COC(=O)CSc1[nH]c(=O)cc(C)c1C#N | 5 | 2 | 10 | 0 | 9
COc1cc(C(=O)OCC(=O)NCc2ccco2)cc(OC)c1OC | 3 | 8 | -6 | 2 | 8
COc1ccc(Nc2nc(N)c(C(=O)c3ccc(OC)cc3)s2)cc1 | 6 | 6 | 27 | 26* | -19
Cc1cnc(NC(=O)C2(c3ccccc3)CC2)s1 | 1 | 29* | · | 3 | 7
COc1ccc(NS(=O)(=O)c2cccc(-c3nnc(-c4ccccc4)o3)c2)cc1 | 11 | -1 | 13 | 30* | 8
CC1CCC2(CC1)NC(=O)N(CC(=O)Nc1sc3c(c1C(N)=O)CCC3)C2=O (configuration not stated) | 19 | 10 | 7 | 25* | 11
CCCc1cc(-c2n[nH]c(C)c2-c2ccc(C(=O)OCC)o2)c(O)cc1O | 0 | 1 | -13 | 7 | 7
COc1ccc(NS(=O)(=O)c2ccc(-c3n[nH]c(=S)n3Cc3ccccc3)cc2)cc1 | -1 | 16 | -5 | 25* | 8
CCN(C(=O)c1ccc(NC(=O)Cc2ccccc2)cc1)c1ccccc1 | 1 | 26* | 12 | · | 9
Cc1ccc(-c2cc(C(F)F)nc(NCc3cccnc3)n2)cc1 | -14 | 2 | 22 | 26* | 1
COc1ccc2c(c1)CCc1sc(NC(=O)c3ccco3)nc1-2 | -7 | 2 | 8 | 7 | -1
Cn1cnnc1SCc1ccccc1 | 3 | 0 | -4 | 0 | -1
N=C1/C(=C/c2ccc(OCc3ccccc3)cc2)C(=O)N=C2SC(CC(=O)N3CCOCC3)=NN12 | -2 | 28* | 12 | 9 | -2
COc1ccc2c3c(ccc2c1)C(=O)/C(=C/O)CC3 | 4 | 5 | · | · | 1
O=C(c1ccc(Cl)cc1)N(Cc1ccco1)C1CCS(=O)(=O)C1 (configuration not stated) | -5 | 4 | -9 | 1 | 5
O=C(O)COc1ccc(Br)cc1C(c1c(C(=O)O)[nH]c2ccccc12)c1c(C(=O)O)[nH]c2ccccc12 | 20 | 53* | 20 | 7 | 7
O=C(NNC(=O)c1cc(Cl)ccc1[N+](=O)[O-])c1csc(N2CCOCC2)n1 | -6 | 6 | -3 | 2 | 8
O=C(COC(=O)c1cccnc1Cl)Nc1cc(S(=O)(=O)N2CCCCC2)ccc1Cl | 28 | 1 | -3 | 3 | 5
CCOC(=O)c1ccc(COC(=O)c2nonc2N)cc1 | 8 | 4 | 1 | 4 | 8
[O-][n+]1onc2c1CCC(=N/O)/C2=N\Nc1ccccc1 | · | · | -9 | 41* | ·
COc1ccc(CNC(=O)CCSCc2cccc(F)c2)cc1 | 5 | 8 | 5 | 27* | 7
Cc1nnc(NC(=O)C2(c3ccccc3)CCOCC2)s1 | 0 | 3 | -3 | -1 | -2
COc1ccc(C(=O)NCC(c2ccccc2)N2CCCC2)cc1S(=O)(=O)N1CCOCC1 (configuration not stated) | 3 | 1 | -10 | 4 | 0
SMILES | PAFAH2 FP inh | PAFAH1B2 inh | Apaf1 inhib | pPAFAH FP inh | PAFAH1B3 inh
NC1=NC(=O)C(=Cc2ccccc2)S1 | -6 | 0 | · | · | 13
Oc1ccccc1C1NN=C(c2ccccc2)S1 (configuration not stated) | 49* | 6 | -1 | -3 | -1
COc1ccc(/C=C2/C(=O)N(c3c(F)c(F)c(F)c(F)c3F)N=C2C)cc1 | 8 | 5 | 54* | -5 | 6
COc1ccc(NS(=O)(=O)c2cccc(C(=O)OCC(=O)c3c(N)n(C)c(=O)n(C)c3=O)c2)cc1 | 9 | 2 | -17 | 29* | 2
CCC(C)C(=O)Nc1nc(C)c(-c2csc(Nc3cc(Cl)ccc3OC)n2)s1 (configuration not stated) | 8 | 0 | -5 | 13 | 7
COc1ccc(S(=O)(=O)Nc2ccc(-n3cccc3)cc2)cc1 | 9 | 2 | 5 | 28* | 0
COc1ccc(CN(C)c2ccc(S(=O)(=O)N3CCN(C)CC3)cc2[N+](=O)[O-])cc1OC | -2 | 13 | 6 | 4 | -1
CCOc1ccc(NS(=O)(=O)c2csc(C(N)=O)c2)cc1 | 12 | 4 | -3 | 12 | 9
CCN(CC)C(=O)CSc1nc2ccccc2c(=O)n1-c1cccc(OC)c1 | 3 | -3 | 6 | -3 | 1
CC(=O)c1c(C)[nH]c(C(=O)OCc2nnc(-c3ccccc3)o2)c1C | 26 | -3 | 10 | -1 | 4
Cc1ccc2c(c1C)NC(C(=O)O)C1CC=CC21 (configuration not stated) | 44* | 9 | 26 | 65* | 12
CCOc1ccc(NC(=O)c2cc3n(n2)C(C(F)(F)F)CC(c2ccco2)N3)cc1 (configuration not stated) | 4 | -2 | 0 | 33* | 1
O=C(N/N=C/c1cc(Cl)cc([N+](=O)[O-])c1O)c1ccc2c(c1)OCO2 | 10 | -1 | 10 | 12 | 11
COC(=O)c1cc(NC(=O)Cc2cccs2)cc(C(=O)OC)c1 | 9 | 5 | -3 | 26* | 11
COc1cc2c3nnc(-c4ccc(F)cc4)c-3cn(Cc3cccc(F)c3)c2cc1OC | -2 | -3 | 0 | 4 | 0
O=C(c1ccc(Br)c([N+](=O)[O-])c1)N1CCN(Cc2ccccc2)CC1 | -9 | 2 | 1 | 4 | 7
COc1cc(CNC(=O)CCCCCCC(C)C)ccc1O | 3 | 3 | 6 | 26* | 6
COc1ccc(NS(=O)(=O)c2ccc(NS(=O)(=O)c3cccc(C(=O)O)c3)cc2)cc1 | 8 | 2 | 3 | 15 | 0
O=C(NCCc1ccccc1)C1CCCN1C(=O)Nc1cccc(Cl)c1 (configuration not stated) | 8 | 27* | -1 | 6 | -1
CCN(CC)c1ccc(C=Nc2ccc(N(C)C)cc2)c(O)c1 | -14 | -16 | 44* | 16 | -23
COc1ccc(C(=O)COC(=O)c2nc3nccc(C)n3n2)cc1F | 7 | 2 | -14 | 3 | 7
CC1CN(C(=O)c2ccc(NS(=O)(=O)c3ccc(F)cc3)cc2)CC(C)O1 (configuration not stated) | -1 | 4 | 5 | 3 | 2
COC(=O)c1sc(-c2ccc(C(C)(C)C)cc2)cc1NC(=O)CCC(=O)O | · | · | 35 | 26* | ·

Compound activity (PubChem)
